Source: PubChem (Johns Hopkins Ion Channel Center)
Shown are actives, neighbours in structure and some others; about 3.5% of the full set was active somewhere.
MrgX1 ag: agonists of human MrgX1 receptor, primary screen, HEK293 cells, Fluo-4 calcium flux; 310,000 tested, 0.44% active; B-score at 10 µM; Fluo-4 calcium fluorescence, agonist mode; stronger effect = higher value;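 active = calcium response B-score plate-corrected fluorescence ratio at least 3 library SD, with starting fluorescence B-score inside 5 SD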
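Material – MrgX1-expressing HEK293 cells · Input – 15,000 cells seeded per well · Dosing – compound as first of three additions · Times – overnight seeding, then 1 h dark dye loading · Measured by – kinetic Fluo-4 NW fluorescence of intracellular calcium · Read-out – B-scored fluorescence response ratio · Benchmarks – positive and negative control wells on each plate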
RGS4 pot: RGS4 potentiators or activators, primary screen, cell-based, HEK293 M3R inducible RGS4, calcium flux | carbachol calcium flux Fluo4; stronger effect = lower value | B-score at 10 µM | 310,000 tested, 0.92% active | AID 463111, 2010;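 active = B-score of the integrated calcium signal more than 4 SD below the library mean, with starting fluorescence not abnormally high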;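 note: negative B-score means reduced calcium response which marks RGS4 activation or potentiation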
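Also added: carbachol at ECmax as muscarinic agonist stimulus; Assay system: HEK293 cells with stable M3R and inducible RGS4; Timing: overnight RGS4 induction, 30 min dye load 37 °C, 20 min compound RT; Measured by: Fluo4-AM (2 µM) calcium-flux fluorescence, kinetic read.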
MrgX1 allo act: positive allosteric modulators of MrgX1, primary screen, HEK293 cells, Fluo-4 calcium flux; FDSS; stronger effect = higher value; B-score at 10 µM; 310,000 tested, 0.63% active;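 active = plate-corrected calcium response at least 3 library SD above typical, normal starting fluorescence, not activating the receptor alone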;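 note: compound read alongside a low EC10 to EC30 dose of BAM8-22 agonist; peak minus trough fluorescence over baseline measured at the second addition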
RGS4 block: RGS4 inhibitors, primary screen, cell-based, HEK293 M3R inducible RGS4, calcium flux; Regulator of G-protein signaling 4 (Homo sapiens), P49798; Fluo-4 calcium flux; stronger effect = higher value; triggered by carbachol at its EC20; B-score at 10 µM; 310,000 tested, 0.45% active; AID 463165, 2010;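 active = B-score, a plate-corrected calcium signal, over three deviations above library mean, with baseline fluorescence within five deviations of library mean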;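 note: RGS4 expression induced by doxycycline in cells with stable M3 receptor; B-score is computed from the integrated fluorescence ratio over baseline after carbachol; higher B-score means a larger calcium signal and so more RGS4 inhibition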
Target sequence (P49798 whole entry, looked up): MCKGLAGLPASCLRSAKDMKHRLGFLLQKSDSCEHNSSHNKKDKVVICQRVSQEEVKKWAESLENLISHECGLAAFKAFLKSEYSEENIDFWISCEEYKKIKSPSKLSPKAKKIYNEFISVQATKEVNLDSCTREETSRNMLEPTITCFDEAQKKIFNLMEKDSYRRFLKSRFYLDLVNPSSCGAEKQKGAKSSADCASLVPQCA
MrgX1 antag: antagonists of human MrgX1 receptor, primary screen, HEK293 cells, Fluo-4 calcium flux | 310,000 tested, 1.3% active | BAM8-22 antagonism; stronger effect = lower value | B-score at 10 µM;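 active = calcium-response B-score plate-corrected more than 3 library SD below zero, starting fluorescence within 5 deviations, no agonist response on first addition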;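 note: peak minus trough fluorescence over baseline after final BAM8-22 challenge near maximal dose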
Starred values were filed as active, the others as inactive; i = inactive; . = not tested or not shown.

SMILES | MrgX1 ag | RGS4 pot | MrgX1 allo act | RGS4 block | MrgX1 antag
CCOc1nc(Nc2ccc(OC)cc2)nc(OCC)n1 | i | i | i | i | i
CN1CCN(C2Cc3cc(F)ccc3Sc3ccc(Cl)cc32)CC1 (centres undefined) | i | -8.27* | i | i | i
CCCCNC(=NCc1cccc(C(F)(F)F)c1)Nc1ccccc1 | i | i | i | i | i
COc1ccc(N(C(=O)c2ccccc2)S(=O)(=O)c2cccs2)cc1 | i | i | i | i | i
COC(=O)c1sc(NC(=O)CCCn2nc([N+](=O)[O-])cc2C)c(C(=O)OC)c1C | i | i | i | i | -6.13*
Cc1ccc(/C=C2\S/C(=N/S(=O)(=O)c3cccs3)NC2=O)cc1 | i | i | 14.1* | i | i
Cc1cnc(CNC(=O)C2CCC(=O)N(Cc3ccc(Cl)cc3)C2)[nH]1 (centres undefined) | i | i | i | i | i
COc1ccccc1C(=O)NNC(=S)NC(=O)c1sc2ccccc2c1Cl | 36.5* | -8.7* | i | i | i
COc1ccc(/C=C/C(=O)NC(=S)NNC(=O)c2cnccn2)cc1 | i | i | i | i | -6.49*
O=C1OCCC1Sc1nc2cc(Cl)ccc2n1Cc1ccccc1 (centres undefined) | i | i | i | i | i
CCOc1ccc(Nc2nc(NCC3CCCO3)c3ccccc3n2)cc1 (centres undefined) | i | -7.19* | i | i | -5.86*
Cc1c(/C=N/NC(=O)c2ccc(O)cc2)c2ccccn2c1C(=O)c1ccc(F)cc1 | i | i | i | i | i
COc1cc(C(=O)NCCOc2cccc(C)c2)c(Br)c(OC)c1OC | i | -7.2* | i | i | i
CCn1c(SCC(=O)Nc2ccc3c(c2)oc2ccccc23)nnc1-c1ccc(N)cc1 | i | i | i | 7.96* | i
COc1ccc(C(CNc2ccc(S(C)(=O)=O)cc2[N+](=O)[O-])N(C)C)cc1OC (centres undefined) | i | i | i | i | i
CCCNC(=O)c1ccc(CN2CCc3ccccc3C2)cc1 | i | -7.09* | i | i | i
CCOC(=O)c1cccc(NC(=O)C2(S(=O)(=O)c3ccc(Cl)cc3)CC2)c1 | i | i | i | i | i
CC1(C#CC[N+]2(C)CCCCC2)CCC2C(O1)c1ccccc1OC2(C)C (centres undefined) | i | -6.98* | i | i | i
Cc1ccc(C(=O)CSc2nnc(-c3ccco3)n2C)cc1 | i | i | i | i | i
Cc1cc(Br)ccc1OCCOCCN1CCCC1 | i | i | i | i | i
CCN(CC)S(=O)(=O)c1cccc(NC(=O)C2SC(=Nc3ccc(C)cc3C)C(C(=O)NC(C)COC)=C2N)c1 (centres undefined) | i | i | i | i | i
CC1CC(=O)c2c(cc3c(-c4c(O)cc(O)c5c(O)c6c(cc45)OC(C)CC6=O)c(O)cc(O)c3c2O)O1 (centres undefined) | i | i | i | i | -6.75*
Cc1c(C(=O)Nc2ccc(Cl)cc2)c2ccccn2c1C(=O)c1ccc(F)cc1 | i | -9.11* | i | i | i
O=C(COC(=O)CCCSc1nc2ccccc2[nH]1)Nc1ccc(Cl)cc1 | i | i | i | i | i
COc1ccc(CNC(=O)CSCc2ccccc2Cl)cc1 | i | i | i | i | i
CCn1c(=O)c(CCC(=O)N2CCN(c3ccccn3)CC2)c(C)c2c(C)nn(-c3cccc(C)c3)c21 | i | i | i | i | i
O=C(CSc1ccc(-c2nc3ccccc3[nH]2)cn1)Nc1ccc(S(=O)(=O)N2CCCC2)cc1 | i | -7.09* | i | i | i
CC(C)=CCc1c(O)cc2oc3c(CC=C(C)C)c(O)c(O)c(CC=C(C)C)c3c(=O)c2c1O | i | i | i | i | -5.64*
CCN1C(=O)/C(=C\N2CCN(C)CC2)SC1=S | i | i | i | i | -4.62*
Cc1ccc(S(=O)(=O)N2[C@@H](c3cccc(Cl)c3)C(C(=O)O)=CC[C@H]2c2ccc3c(c2)OCO3)cc1 | i | . | 7* | . | i
